# LMPTP block: LMPTP phosphatase inhibitors, primary screen, biochemical, fluorescence intensity, uHTS. recombinant LMPTP-A, OMFP fluorogenic substrate. Low molecular weight phosphotyrosine protein phosphatase (Homo sapiens), P24666. 0.22% of 360,000 active. inhibition, % at 20 µM. AID 651560, 2012;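 active = compounds that cut the enzyme signal by at least half of the control window in the single-dose screen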;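 note: plate controls were DMSO wells with enzyme plus substrate for no effect and substrate without enzyme for full effect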
# Target sequence (P24666 whole entry, looked up): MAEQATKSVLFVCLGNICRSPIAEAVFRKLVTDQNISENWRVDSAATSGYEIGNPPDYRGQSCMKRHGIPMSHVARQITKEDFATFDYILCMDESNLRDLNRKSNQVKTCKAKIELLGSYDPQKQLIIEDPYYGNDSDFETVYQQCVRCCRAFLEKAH
#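 Test system – LMPTP-A enzyme · Amount – LMPTP-A at 0.625 nM final in the reaction · Buffer or medium – Bis-Tris pH 6.0, DTT, detergent · Reagent – OMFP 400 µM · Doses – single 20 µM dose · Schedule – reaction 50 min, room temperature, dark · Detection – fluorescence intensity of OMFP turnover product · Evaluation – percent inhibition versus substrate-only and uninhibited controls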
# SUMO1-SIM PPI: modulators of SUMO1 protein-protein interactions, primary screen, biochemical, uHTS; Small ubiquitin-related modifier 1 (Homo sapiens), P63165; inhibition, % at 20 µM; 0.33% of 360,000 active; SUMO1 binding to a labelled peptide, TR-FRET, 1 h; AID 602429, 2012; in the data active = inhibition above about 37%
# Target sequence (P63165 whole entry, looked up): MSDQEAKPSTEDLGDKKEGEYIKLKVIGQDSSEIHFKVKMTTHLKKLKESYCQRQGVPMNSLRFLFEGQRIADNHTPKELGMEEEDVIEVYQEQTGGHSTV
# Scp1 inh: Scp-1 phosphatase inhibitors, primary screen, biochemical, colorimetric, uHTS; Carboxy-terminal domain RNA polymerase II polypeptide A small phosphatase 1 (Homo …; Recombinant Scp1, phosphopeptide, malachite green phosphate absorbance; inhibition, % at 20 µM; 0.88% of 340,000 active; AID 493091, 2011;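 active = inhibition above about 50% at 20 µM, limit read from the data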;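 note: plate controls were DMSO wells with enzyme for no effect and wells lacking enzyme for full effect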
# Target sequence (Q9GZU7 76-261 limits assumed): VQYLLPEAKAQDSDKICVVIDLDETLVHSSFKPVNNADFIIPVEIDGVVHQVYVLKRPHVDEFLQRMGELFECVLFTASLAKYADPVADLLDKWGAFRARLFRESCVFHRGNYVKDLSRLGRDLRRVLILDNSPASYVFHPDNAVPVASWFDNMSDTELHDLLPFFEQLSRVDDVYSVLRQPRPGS
#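 Test system: SCP-1 catalytic domain; Buffer or medium: Acidic Tris acetate buffer with magnesium and detergent; Also added: Phosphorylated 17-residue peptide substrate; Compound: single 20 µM dose, 1% DMSO; Schedule: enzyme reaction 45 min at room temperature, colour 5 min, stabilisation 30 min; Signal: Phosphate-binding colour reagent, absorbance read at 630 nm.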
# NadD inh: inhibitors of S. aureus NadD, primary screen, biochemical, colorimetric, uHTS; purified NadD enzyme, colorimetric absorbance read-out; inhibition, % at 20 µM; 0.78% of 360,000 active; AID 602399, 2012; in the data active = inhibition above about 26%
# STEP inh: STEP phosphatase inhibitors, primary screen, biochemical, fluorescence intensity, uHTS | 0.25% of 360,000 active | recombinant STEP, OMFP fluorogenic substrate | Tyrosine-protein phosphatase non-receptor type 5 (Homo sapiens), P54829 | inhibition, % at 20 µM | AID 588621, 2011;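 active = inhibition at 20 µM, scaled per plate between control wells, above about 37%, limit read from the data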;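 note: 0% = DMSO with enzyme and substrate and 100% = substrate only without enzyme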
#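 Assay system: isolated STEP enzyme / Timing: 20 min at room temperature, dark / Doses: 20 µM, 1% DMSO / Technique: fluorescence intensity, excitation 480 nm, emission 540 nm / Reagent: fluorogenic phosphatase substrate OMFP at 25 µM final / Measure: percent inhibition scaled to no-enzyme and uninhibited-enzyme controls, plate-pattern corrected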
# DNMT1 inh: human DNMT1 methyltransferase inhibitors, primary screen, biochemical, molecular beacon, fluorescence, HinP1I cleavage, uHTS. inhibition (reported as % activation of signal), % at 10 µM. DNA (cytosine-5)-methyltransferase 1 (Homo sapiens), P26358. 0.83% of 360,000 active; in the data active = inhibition above about 50%
# NadD inh conf: inhibitors of S. aureus NadD, confirmation, biochemical, colorimetric, single concentration | shares compounds with NadD inh | purified S. aureus NadD, colorimetric enzyme assay | inhibition, % at 20 µM | 13% of 2,000 active | AID 624309, 2012; in the data active = inhibition mostly above about 42%, no sharp cut-off; inactive = mostly below about 42%
# The depositor's hits bear a star; / = no result shown. In the library only some 2.4% were active in any assay of this set; here they are far more common.
SMILES,LMPTP block,SUMO1-SIM PPI,Scp1 inh,NadD inh,STEP inh,DNMT1 inh,NadD inh conf
CN(Cc1cccc(F)c1)C(=O)c1ccccc1Sc1ccccc1C#N,-6.8,-9.8,-4.8,-5.6,-2.4,2.2,/
CCOc1cccc(-c2cc(NCCc3ccccn3)n3nccc3n2)c1,2.6,-0.3,/,-2.9,0.9,-3.3,/
COc1ccc([C@@H]2[C@@H]3C(=O)N(C(C)(C)C)C(=O)[C@@H]3[C@]3(C)C(=O)N(c4cccc(Br)c4)C(=O)N23)cc1,-2.2,-0.6,-17.6,-5.4,-3.7,-1.9,/
Nc1nonc1-n1nnc(C(=O)N/N=C/c2c(Cl)cccc2Cl)c1CSC1=NCCS1,2.0,-6.6,-10.6,34.1*,-2.5,-0.9,39.0
COc1ccc(CCNc2ccc(C(CC(N)=O)NC(=O)c3ccc(Br)cc3)cc2[N+](=O)[O-])cc1 (stereo unspecified),1.9,-6.7,0.6,11.3,3.0,44.1,/
O=S(=O)(Nc1ccccc1)C1CCCCC1,-1.3,-4.2,0.5,-0.9,-3.6,4.5,/
O=C(Nc1nc(-c2ccccc2)cs1)c1ccc(=O)[nH]c1,-0.1,5.8,-0.7,-3.3,-1.7,-5.3,/
Cc1ccc(C(=O)c2oc3ccccc3c2NC(=O)c2cc(-c3cc(C)ccc3O)n[nH]2)cc1,2.5,-0.4,-4.1,39.5*,1.8,12.2,31.8
Cc1ccnc(NS(=O)(=O)c2ccc(NC(=O)c3cc(-c4ccc(Br)cc4)nc4ccccc34)cc2)n1,1.6,-1.2,-7.1,73.5*,-2.8,-0.3,46.2*
COc1ccccc1-n1c(SCc2cc(=O)oc3cc(O)ccc23)nc2ccccc2c1=O,3.2,1.2,-6.8,31.8*,2.2,-10.4,57.5*
CCCOc1ccc(C(=O)N(CC(C)C)c2c(N)n(Cc3ccccc3)c(=O)[nH]c2=O)cc1,-2.1,8.7,3.3,0.4,-6.8,4.0,/
CCC(=O)Nc1cccc(C2=NOC3(C2)C[C@@H](C(N)=O)N(C(=O)c2ccccc2C(=O)c2ccccc2)C3)c1 (stereo partly specified),-0.3,0.6,-0.2,8.0,-0.3,-3.5,/
COc1ccc(/C=C/C(=O)NCC(=O)N/N=C/c2cc(Br)ccc2OCc2ccccc2)cc1,2.7,2.4,0.3,27.8*,-5.9,31.1,-0.9
CC1CCC2(CC1)NC(=O)N(CC(=O)c1cn(CCC#N)c3ccccc13)C2=O (stereo unspecified),-0.8,1.0,-1.7,-6.0,-4.1,-3.1,/
C=CCCC(=O)N1C[C@H]2CON(C)[C@H]2C[C@H]1c1cccc(Oc2ccccc2)c1,-1.2,1.1,/,-2.4,-2.2,2.7,/
Cc1cc(SCC(=O)c2cccc([N+](=O)[O-])c2)nc(=O)[nH]1,7.2,-21.8,3.1,33.1*,10.5,6.7,34.4
S=c1[nH]nc(-c2cc(-c3ccccc3)n[nH]2)n1/N=C/C=C/c1ccccc1,0.1,-4.9,-7.0,32.6*,2.0,11.5,19.1
COc1cccc(C(=O)Oc2c(Br)cc(Br)cc2/C=N/NC(=O)c2cc(C)[nH]n2)c1,5.1,-0.1,-5.7,42.1*,-0.4,-2.3,8.2
O=c1[nH]c(CN2CCN(c3ccc(O)cc3)CC2)nc2scc(-c3ccc(Cl)cc3)c12,3.8,4.3,1.9,37.0*,5.9,-16.4,22.6
COc1ccc(-c2[nH]c(-c3ccc(C(=O)O)cc3)nc2-c2ccccc2)cc1,0.2,5.6,9.7,7.2,-5.3,-6.1,/
O=C1CCCN1CCCNS(=O)(=O)c1ccccc1,-0.4,2.7,-8.3,1.4,-0.3,-1.4,/

# Source: PubChem BioAssay (Sanford-Burnham Center for Chemical Genomics)
